In ChEMBL document CHEMBL3232847, “Discovery of 6-phenylpyrimido[4,5-b][1,4]oxazines as potent and selective acyl CoA:diacylglycerol acyltransferase 1 (DGAT1) inhibitors with in vivo efficacy in rodents” (J Med Chem, 2014):
Values belong to the compound of their own block, whether it stands above or below them. Active and inactive are the calls of the source. The calls are words filed in the database; no cut-off is given here.

Tests used:
[1] = AUC in cynomolgus monkey at 30 mg/kg/day, po qd; type: ADME, organism-based, Macaca fascicularis; parameters: route oral; conditions: plasma
Outline: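 Cynomolgus monkeys dosed orally once daily at 10 or 30 mg/kg for 21 days in a multiple-dose toxicity study. Plasma AUC was reported, with ALT/AST levels, QTc intervals and clinical and histopathological findings monitored.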

[2] = AUC in Sprague-Dawley rat at 100 mg/kg, po qd; type: ADME, organism-based; parameters: dose 100 mg/kg, route oral; conditions: plasma
Outline: (§1)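 Sprague-Dawley rats dosed orally once daily for 14 days in a multiple-dose toxicity study at 10, 30 or 100 mg/kg. Plasma exposure was reported as AUC, and clinical and histopathological findings were recorded.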

[3] = Volume of distribution at steady state in cynomolgus monkey at 0.5 mg/kg, iv; type: ADME, organism-based, Macaca fascicularis; parameters: dose 0.5 mg/kg, route intravenous; conditions: in vivo, read-out: Vdss
[4] = Volume of distribution at steady state in Sprague-Dawley rat at 0.7 mg/kg, iv; type: ADME, organism-based; parameters: dose 0.7 mg/kg, route intravenous; conditions: in vivo, read-out: Vdss
[5] = Oral bioavailability in Sprague-Dawley rat at 5 mg/kg; type: ADME, organism-based; conditions: in vivo
[6] = AUC in cynomolgus monkey at 5 mg/kg, po; type: ADME, organism-based, Macaca fascicularis; parameters: dose 5 mg/kg, route oral; conditions: plasma
[7] = AUC in Sprague-Dawley rat at 10 mg/kg, po qd; type: ADME, organism-based; parameters: dose 10 mg/kg, route oral; conditions: plasma; outline: as §1
Cynomolgus monkey = experiment: Toxicity in cynomolgus monkey assessed as elevation of change in clinical parameters at 10 to 30 mg/kg/day, po qd by 21-day multiple-dose toxicity study relative to control; type: organism-based, Macaca fascicularis; parameters: route oral; conditions: in vivo
Outline: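 Cynomolgus monkeys were dosed po once daily at 10 and 30 mg/kg for 21 days. ALT and AST levels, QTc intervals, and clinical and histopathological findings were assessed, and plasma AUC was recorded for each dose.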

[8] = Half life in beagle dog at 0.2 mg/kg, iv; type: ADME, organism-based, Canis lupus familiaris; parameters: dose 0.2 mg/kg, route intravenous; conditions: in vivo
[9] = Clearance in Sprague-Dawley rat at 0.7 mg/kg, iv; type: ADME, organism-based; parameters: dose 0.7 mg/kg, route intravenous; conditions: in vivo
[10] = target: T1, Diacylglycerol O-acyltransferase 2 (Homo sapiens, UniProt Q96PD7); experiment: Inhibition of human liver flag-tagged DGAT2 expressed in baculovirus infected insect cells after 2 hrs by SPA
T1 sequence (Q96PD7 whole entry): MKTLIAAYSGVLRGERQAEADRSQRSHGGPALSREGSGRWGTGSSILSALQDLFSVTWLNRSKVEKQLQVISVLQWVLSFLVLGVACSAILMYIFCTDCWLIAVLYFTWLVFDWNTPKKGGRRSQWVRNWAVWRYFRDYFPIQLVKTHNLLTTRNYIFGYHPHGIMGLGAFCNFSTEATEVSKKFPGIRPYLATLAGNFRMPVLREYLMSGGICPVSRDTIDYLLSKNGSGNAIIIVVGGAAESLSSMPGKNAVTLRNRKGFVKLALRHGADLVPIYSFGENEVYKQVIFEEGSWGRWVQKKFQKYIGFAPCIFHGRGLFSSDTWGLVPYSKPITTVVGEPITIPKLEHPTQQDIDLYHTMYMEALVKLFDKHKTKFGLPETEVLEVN

[11] = AUC in cynomolgus monkey at 100 mg/kg, po administered as single dose relative to control; type: ADME, organism-based, Macaca fascicularis; parameters: dose 100 mg/kg, route oral; conditions: plasma
Outline: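 Cynomolgus monkeys received a single oral dose of 100 mg/kg. Plasma AUC was recorded alongside plasma liver enzymes ALT and AST.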

[12] = AUC in Sprague-Dawley rat at 30 mg/kg, po; type: ADME, organism-based; parameters: dose 30 mg/kg, route oral; conditions: plasma
[13] = Volume of distribution at steady state in Sprague-Dawley rat at 1 mg/kg, iv; type: ADME, organism-based; parameters: dose 1 mg/kg, route intravenous; conditions: in vivo, read-out: Vdss
[14] = AUC in CD1 mouse at 2 mg/kg, po; type: ADME, organism-based; parameters: dose 2 mg/kg, route oral; conditions: plasma
Mus musculus [15] = species: Mus musculus; experiment: Inhibition of mouse liver microsomal GPAT up to 10 uM by TLC technique in presence of glycerol-3-phosphate and [14C] palmitoyl CoA
[16] = Volume of distribution at steady state in rhesus monkey at 0.2 mg/kg, iv; type: ADME, organism-based, Macaca mulatta; parameters: dose 0.2 mg/kg, route intravenous; conditions: in vivo, read-out: Vdss
[17] = Clearance in Sprague-Dawley rat at 1 mg/kg, iv; type: ADME, organism-based; parameters: dose 1 mg/kg, route intravenous; conditions: in vivo
[18] = Oral Bioavailability in CD1 mouse at 2 mg/kg; type: ADME, organism-based; conditions: in vivo
[19] = AUC in Sprague-Dawley rat at 2 mg/kg, po; type: ADME, organism-based; parameters: dose 2 mg/kg, route oral; conditions: plasma
[20] = target: Voltage-gated inwardly rectifying potassium channel KCNH2 (Homo sapiens, UniProt Q12809); experiment: Inhibition of human ERG by patch clamp assay
Rattus norvegicus [21] = species: Rattus norvegicus; experiment: Inhibition of rat small intestine microsomal MGAT up to 10 uM by TLC technique in presence of monoacylglycerol and [14C] palmitoyl CoA; type: microsomes
Mus musculus [22] = experiment: Reduction in plasma triglyceride level in C57BL/6J mouse at 0.3 mg/kg, po treated 30 mins prior to olive oil administration measured 3 hrs post olive oil administration relative to vehicle-treated control; type: functional; parameters: scale not given: the % may be the effect or the level left
Outline: (§2)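 Animals received vehicle or compound by oral gavage, then olive oil (5 mL/kg) by oral gavage 30 min later. Plasma triglycerides were measured before dosing and 3 h after the oil. The read-out was the change in TG from pre-dose, compared with vehicle-treated animals.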

Rattus norvegicus [23] = experiment: Reduction in plasma triglyceride level in Sprague-Dawley rat at 0.1 mg/kg, po treated 30 mins prior to olive oil administration measured 3 hrs post olive oil administration relative to vehicle-treated control; type: functional; parameters: scale not given: the % may be the effect or the level left; outline: as §2

Sequence of Voltage-gated inwardly rectifying potassium channel KCNH2 (Q12809 whole entry): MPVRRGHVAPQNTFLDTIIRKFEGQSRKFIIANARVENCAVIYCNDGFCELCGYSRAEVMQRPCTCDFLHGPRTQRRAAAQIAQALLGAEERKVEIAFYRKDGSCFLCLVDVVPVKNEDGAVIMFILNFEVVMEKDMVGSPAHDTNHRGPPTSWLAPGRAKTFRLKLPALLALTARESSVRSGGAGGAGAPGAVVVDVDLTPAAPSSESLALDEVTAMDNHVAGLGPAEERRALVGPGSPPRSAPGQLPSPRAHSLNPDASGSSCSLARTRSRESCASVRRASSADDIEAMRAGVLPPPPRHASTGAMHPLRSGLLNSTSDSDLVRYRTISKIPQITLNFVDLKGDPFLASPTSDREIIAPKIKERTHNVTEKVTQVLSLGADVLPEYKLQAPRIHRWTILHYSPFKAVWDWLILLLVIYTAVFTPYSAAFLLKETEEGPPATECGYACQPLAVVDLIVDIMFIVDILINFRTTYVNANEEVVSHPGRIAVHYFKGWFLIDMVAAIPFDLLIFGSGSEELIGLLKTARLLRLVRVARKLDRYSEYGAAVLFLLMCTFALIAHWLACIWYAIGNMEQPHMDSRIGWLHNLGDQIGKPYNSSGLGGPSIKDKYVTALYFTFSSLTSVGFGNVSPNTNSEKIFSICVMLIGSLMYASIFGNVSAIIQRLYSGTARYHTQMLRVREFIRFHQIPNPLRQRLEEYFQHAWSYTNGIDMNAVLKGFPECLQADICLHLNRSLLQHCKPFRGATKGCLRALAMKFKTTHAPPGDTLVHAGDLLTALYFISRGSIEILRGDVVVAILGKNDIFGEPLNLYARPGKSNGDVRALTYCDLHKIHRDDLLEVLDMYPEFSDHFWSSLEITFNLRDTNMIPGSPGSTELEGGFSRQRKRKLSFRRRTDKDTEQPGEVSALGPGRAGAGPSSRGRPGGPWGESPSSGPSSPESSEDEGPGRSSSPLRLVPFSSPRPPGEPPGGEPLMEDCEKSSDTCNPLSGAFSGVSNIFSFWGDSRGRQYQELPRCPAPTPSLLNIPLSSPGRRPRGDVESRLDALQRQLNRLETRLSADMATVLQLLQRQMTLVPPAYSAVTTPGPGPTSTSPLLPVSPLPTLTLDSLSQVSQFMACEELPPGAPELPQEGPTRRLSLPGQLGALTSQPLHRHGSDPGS

AUC [1]: 2560 µM·h
AUC [2]: 677 µM·h
Vd [3]: 0.44 L/kg
Vd [4]: 1.1 L/kg
bioavailability [5]: 98%
AUC [6]: 252000 ng·h/mL
AUC [7]: 11 µM·h
half-life [8]: 1.1 h
clearance [9]: 3.5 mL/min/kg
IC50 [10]: > 10 µM
Structure (SMILES): CC1(C)Oc2nc(C(F)(F)F)nc(N)c2N=C1c1ccc2c(c1)CC[C@]21CC[C@@H](CC(=O)O)CC1
Activity (Cynomolgus monkey): Non-toxic

AUC [11]: 1420 µM·h
AUC [12]: 913 µM·h
Vd [13]: 1.65 L/kg
AUC [14]: 6690 ng·h/mL
inhibition (Mus musculus [15]): inactive
Vd [16]: 0.46 L/kg
clearance [17]: 9.17 mL/min/kg
bioavailability [18]: 40%
AUC [19]: 1010 ng·h/mL
Structure (SMILES): CC1(C)Oc2ncnc(N)c2N=C1c1ccc([C@H]2CC[C@H](CC(=O)O)CC2)cc1
IC50 [20]: > 10 µM
inhibition (Rattus norvegicus [21]): inactive
Activity (Mus musculus [22]): 93%
Activity (Rattus norvegicus [23]): 68%
